Data reported in ChEMBL document CHEMBL4334451, “Natural Alkaloid Berberine Activity against Pseudomonas aeruginosa MexXY-Mediated Aminoglycoside Resistance: In Silico and in Vitro Studies” (J Nat Prod, 2019).
Calls of active or inactive are those of the source. The rule behind the calls is not given here.

How the values were obtained:
Format in all cases: protein-complex assay
[1] = target: T1, MexXY/OprM (Pseudomonas aeruginosa (strain ATCC 15692 / DSM 22644 / CIP 104116 / JCM14847 / LMG 12228 / 1C / PRS 101 / PAO1)) (UniProt Q51487+Q9ZNG9+Q9ZNG8); assay: Inhibition of MexXY/OPRM in Pseudomonas aeruginosa C89 assessed as reduction in bacterial resistance to tobramycin by measuring tobramycin MIC at 80 ug/ml incubated for 24 to 48 hrs by broth microdilution method (reference value: >128 ug/ml)
Method in brief: (§1)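 Broth microdilution per CLSI, with P. aeruginosa ATCC 27853 as reference strain, in 2-fold dilution series. Plates were incubated at 37°C and read for visible growth at 24 and 48 h. Berberine stock was in 50% DMSO/50% methanol, with final DMSO kept near 1%. Berberine was tested at 10–320 µg/ml, alone or at a fixed level with serial tobramycin.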

[2] = target: T1, MexXY/OprM (Pseudomonas aeruginosa (strain ATCC 15692 / DSM 22644 / CIP 104116 / JCM14847 / LMG 12228 / 1C / PRS 101 / PAO1)); assay: Inhibition of MexXY/OPRM in Pseudomonas aeruginosa C61 assessed as reduction in bacterial resistance to tobramycin by measuring fold reduction in tobramycin MIC at 80 ug/ml incubated for 24 to 48 hrs by broth microdilution method
[3] = target: T1, MexXY/OprM (Pseudomonas aeruginosa (strain ATCC 15692 / DSM 22644 / CIP 104116 / JCM14847 / LMG 12228 / 1C / PRS 101 / PAO1)); assay: Inhibition of MexXY/OPRM in Pseudomonas aeruginosa C95 assessed as reduction in bacterial resistance to tobramycin by measuring increase in tobramycin-mediated bactericidal activity at 80 ug/ml in presence of 0.5XMIC tobramycin measured after 4 hrs by Time-kill curve analysis
[4] = target: T1, MexXY/OprM (Pseudomonas aeruginosa (strain ATCC 15692 / DSM 22644 / CIP 104116 / JCM14847 / LMG 12228 / 1C / PRS 101 / PAO1)); assay: Inhibition of MexXY/OPRM in Pseudomonas aeruginosa AR61 assessed as reduction in bacterial resistance to tobramycin by measuring tobramycin MIC at 80 ug/ml incubated for 24 to 48 hrs by broth microdilution method (reference value: 0.125 ug/ml)
[5] = target: T1, MexXY/OprM (Pseudomonas aeruginosa (strain ATCC 15692 / DSM 22644 / CIP 104116 / JCM14847 / LMG 12228 / 1C / PRS 101 / PAO1)); assay: Inhibition of MexXY/OPRM in Pseudomonas aeruginosa C104 assessed as reduction in bacterial resistance to tobramycin by measuring tobramycin MIC at 80 ug/ml incubated for 24 to 48 hrs by broth microdilution method (reference value: 32 ug/ml)
[6] = target: T1, MexXY/OprM (Pseudomonas aeruginosa (strain ATCC 15692 / DSM 22644 / CIP 104116 / JCM14847 / LMG 12228 / 1C / PRS 101 / PAO1)); assay: Inhibition of MexXY/OPRM in Pseudomonas aeruginosa C60 assessed as bacterial growth up to 320 ug/ml incubated for 24 to 48 hrs by broth microdilution method
Method in brief: (§2)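 Broth microdilution following CLSI guidelines, with P. aeruginosa ATCC 27853 as reference strain. Berberine was tested at 2-fold concentrations from 10 to 320 µg/ml, dissolved in 50% DMSO/50% methanol, with the top concentration set to keep final DMSO close to 1%. Plates were incubated at 37°C and read for visible growth at 24 and 48 h.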

[7] = target: T1, MexXY/OprM (Pseudomonas aeruginosa (strain ATCC 15692 / DSM 22644 / CIP 104116 / JCM14847 / LMG 12228 / 1C / PRS 101 / PAO1)); assay: Inhibition of MexXY/OPRM in Pseudomonas aeruginosa C15 assessed as bacterial growth up to 320 ug/ml incubated for 24 to 48 hrs by broth microdilution method; method in brief: as §2
[8] = target: T1, MexXY/OprM (Pseudomonas aeruginosa (strain ATCC 15692 / DSM 22644 / CIP 104116 / JCM14847 / LMG 12228 / 1C / PRS 101 / PAO1)); assay: Inhibition of MexXY/OPRM in Pseudomonas aeruginosa C98 assessed as bacterial growth up to 320 ug/ml incubated for 24 to 48 hrs by broth microdilution method; method in brief: as §1
[9] = target: T1, MexXY/OprM (Pseudomonas aeruginosa (strain ATCC 15692 / DSM 22644 / CIP 104116 / JCM14847 / LMG 12228 / 1C / PRS 101 / PAO1)); assay: Inhibition of MexXY/OPRM in Pseudomonas aeruginosa C15 assessed as reduction in bacterial resistance to tobramycin by measuring tobramycin MIC at 80 ug/ml incubated for 24 to 48 hrs by broth microdilution method (reference value: 8 ug/ml)
[10] = target: T1, MexXY/OprM (Pseudomonas aeruginosa (strain ATCC 15692 / DSM 22644 / CIP 104116 / JCM14847 / LMG 12228 / 1C / PRS 101 / PAO1)); assay: Inhibition of MexXY/OPRM in Pseudomonas aeruginosa AR48 assessed as reduction in bacterial resistance to tobramycin by measuring fold reduction in tobramycin MIC at 80 ug/ml incubated for 24 to 48 hrs by broth microdilution method
[11] = target: T1, MexXY/OprM (Pseudomonas aeruginosa (strain ATCC 15692 / DSM 22644 / CIP 104116 / JCM14847 / LMG 12228 / 1C / PRS 101 / PAO1)); assay: Inhibition of MexXY/OPRM in Pseudomonas aeruginosa C70 assessed as reduction in bacterial resistance to tobramycin by measuring tobramycin MIC at 80 ug/ml incubated for 24 to 48 hrs by broth microdilution method (reference value: 32 ug/ml)
[12] = target: T1, MexXY/OprM (Pseudomonas aeruginosa (strain ATCC 15692 / DSM 22644 / CIP 104116 / JCM14847 / LMG 12228 / 1C / PRS 101 / PAO1)); assay: Inhibition of MexXY/OPRM in Pseudomonas aeruginosa C103 assessed as reduction in bacterial resistance to tobramycin by measuring tobramycin MIC at 80 ug/ml incubated for 24 to 48 hrs by broth microdilution method (reference value: 4 ug/ml)
[13] = target: T1, MexXY/OprM (Pseudomonas aeruginosa (strain ATCC 15692 / DSM 22644 / CIP 104116 / JCM14847 / LMG 12228 / 1C / PRS 101 / PAO1)); assay: Inhibition of MexXY/OPRM in Pseudomonas aeruginosa C59 assessed as reduction in bacterial resistance to tobramycin by measuring tobramycin MIC at 80 ug/ml incubated for 24 to 48 hrs by broth microdilution method (reference value: 64 ug/ml)
[14] = target: T1, MexXY/OprM (Pseudomonas aeruginosa (strain ATCC 15692 / DSM 22644 / CIP 104116 / JCM14847 / LMG 12228 / 1C / PRS 101 / PAO1)); assay: Inhibition of MexXY/OPRM in Pseudomonas aeruginosa C31 assessed as reduction in bacterial resistance to tobramycin by measuring tobramycin MIC at 80 ug/ml incubated for 24 to 48 hrs by broth microdilution method (reference value: 8 ug/ml)
[15] = target: T1, MexXY/OprM (Pseudomonas aeruginosa (strain ATCC 15692 / DSM 22644 / CIP 104116 / JCM14847 / LMG 12228 / 1C / PRS 101 / PAO1)); assay: Inhibition of MexXY/OPRM in Pseudomonas aeruginosa C54 assessed as bacterial growth up to 320 ug/ml incubated for 24 to 48 hrs by broth microdilution method; method in brief: as §2
[16] = target: T1, MexXY/OprM (Pseudomonas aeruginosa (strain ATCC 15692 / DSM 22644 / CIP 104116 / JCM14847 / LMG 12228 / 1C / PRS 101 / PAO1)); assay: Inhibition of MexXY/OPRM in Pseudomonas aeruginosa C83 assessed as reduction in bacterial resistance to tobramycin by measuring fold reduction in tobramycin MIC at 80 ug/ml incubated for 24 to 48 hrs by broth microdilution method
[17] = target: T1, MexXY/OprM (Pseudomonas aeruginosa (strain ATCC 15692 / DSM 22644 / CIP 104116 / JCM14847 / LMG 12228 / 1C / PRS 101 / PAO1)); assay: Inhibition of MexXY/OPRM in Pseudomonas aeruginosa C6 assessed as bacterial growth up to 320 ug/ml incubated for 24 to 48 hrs by broth microdilution method; method in brief: as §2
[18] = target: T1, MexXY/OprM (Pseudomonas aeruginosa (strain ATCC 15692 / DSM 22644 / CIP 104116 / JCM14847 / LMG 12228 / 1C / PRS 101 / PAO1)); assay: Inhibition of MexXY/OPRM in Pseudomonas aeruginosa C70 assessed as bacterial growth up to 320 ug/ml incubated for 24 to 48 hrs by broth microdilution method; method in brief: as §2
[19] = target: T1, MexXY/OprM (Pseudomonas aeruginosa (strain ATCC 15692 / DSM 22644 / CIP 104116 / JCM14847 / LMG 12228 / 1C / PRS 101 / PAO1)); assay: Inhibition of MexXY/OPRM in Pseudomonas aeruginosa C59 assessed as bacterial growth up to 320 ug/ml incubated for 24 to 48 hrs by broth microdilution method; method in brief: as §2
[20] = target: T1, MexXY/OprM (Pseudomonas aeruginosa (strain ATCC 15692 / DSM 22644 / CIP 104116 / JCM14847 / LMG 12228 / 1C / PRS 101 / PAO1)); assay: Inhibition of MexXY/OPRM in Pseudomonas aeruginosa C61 assessed as reduction in bacterial resistance to tobramycin by measuring tobramycin MIC at 80 ug/ml incubated for 24 to 48 hrs by broth microdilution method (reference value: 64 ug/ml)
[21] = target: T1, MexXY/OprM (Pseudomonas aeruginosa (strain ATCC 15692 / DSM 22644 / CIP 104116 / JCM14847 / LMG 12228 / 1C / PRS 101 / PAO1)); assay: Inhibition of MexXY/OPRM in Pseudomonas aeruginosa C9 assessed as bacterial growth up to 320 ug/ml incubated for 24 to 48 hrs by broth microdilution method; method in brief: as §1
[22] = target: T1, MexXY/OprM (Pseudomonas aeruginosa (strain ATCC 15692 / DSM 22644 / CIP 104116 / JCM14847 / LMG 12228 / 1C / PRS 101 / PAO1)); assay: Inhibition of MexXY/OPRM in Pseudomonas aeruginosa C84 assessed as reduction in bacterial resistance to tobramycin by measuring tobramycin MIC at 80 ug/ml incubated for 24 to 48 hrs by broth microdilution method (reference value: 0.5 ug/ml); method in brief: as §1
[23] = target: T1, MexXY/OprM (Pseudomonas aeruginosa (strain ATCC 15692 / DSM 22644 / CIP 104116 / JCM14847 / LMG 12228 / 1C / PRS 101 / PAO1)); assay: Inhibition of MexXY/OPRM in Pseudomonas aeruginosa C86 assessed as reduction in bacterial resistance to tobramycin by measuring fold reduction in tobramycin MIC at 80 ug/ml incubated for 24 to 48 hrs by broth microdilution method
Method in brief: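 Tobramycin MIC by CLSI broth microdilution at 37°C, read at 24 and 48 h, with and without a fixed berberine concentration selected from checkerboard assays. Berberine stock was in 50% DMSO/50% methanol, final DMSO about 1%. A 2-fold decrease in tobramycin MIC was scored as synergy.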

For `COc1ccc2cc3[n+](cc2c1OC)CCc1cc2c(cc1-3)OCO2` [BERBERINE], the MIC [1] was 64 µg/mL, the fold change (FC) [2] was > 2 and the inhibition [3] was “Active”. The MIC [4] was 0.125 µg/mL, the MIC [5] was 8 µg/mL and the inhibition [6] was “inactive”. For the same compound, the inhibition [7] was “inactive”, the inhibition [8] was “inactive” and the MIC [9] was 8 µg/mL. For the same compound, the fold change (FC) [10] was > 2, the MIC [11] was 8 µg/mL and the MIC [12] was 4 µg/mL. The MIC [13] was 32 µg/mL, the MIC [14] was 8 µg/mL and the inhibition [15] was “inactive”. The fold change (FC) [16] was > 2, the inhibition [17] was “inactive” and the inhibition [18] was “inactive”. For the same compound, the inhibition [19] was “inactive”, the MIC [20] was 16 µg/mL and the inhibition [21] was “inactive”. For the same compound, the MIC [22] was 0.125 µg/mL and the fold change (FC) [23] was > 2.
